The values that follow come from ChEMBL document CHEMBL3045036, “Chemical composition, plant genetic differences, and antifungal activity of the essential oil of Helichrysum italicum G. Don ssp. microphyllum (Willd) Nym” (2003).

Assay type in all cases: functional
Assay [1] has as its system Botrytis cinerea. In words: Fungicidal activity against Botryotinia fuckeliana. An outline of the steps: (§1)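 Broth microdilution MIC. Essential oil stock of 1 mg/mL was made in sterile broth with 50% ethanol, then serially diluted in 100 µL potato dextrose broth per well. Each well received 1 µL fungal suspension (~1 × 10^5 cells). Incubation matched the paper-disc test: several days at 24 °C. Growth and medium sterility were checked for each strain.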

In assay [2] the test system is Globisporangium ultimum. Description: Fungicidal activity against Pythium ultimum. The method in brief:
as §1

In assay [3] the test system is Phytophthora capsici. In words: Fungicidal activity against Phytophthora capsici. An outline of the steps: as §1
The subject of assay [4] is Pyricularia oryzae. In words: Fungicidal activity against Magnaporthe oryzae. An outline of the steps: as §1
For assay [5], the system named is Rhizoctonia solani. Description: Fungicidal activity against Rhizoctonia solani. The method in brief: as §1
The test system of assay [6] is Zymoseptoria tritici. Description: Fungicidal activity against Zymoseptoria tritici. An outline of the steps:
as §1

In assay [7] the test system is Fusarium graminearum. Description: Fungicidal activity against Fusarium graminearum. An outline of the steps:
as §1

Assay [8] has as its system Fusarium oxysporum f. sp. lycopersici. Description: Fungicidal activity against Fusarium oxysporum f. sp. Lycopersici. The method in brief:
as §1

For assay [9], the system named is Cercospora beticola. In words: Fungicidal activity against Cercospora beticola. The method in brief: as §1
Assay [10] relates to Helminthosporium. In words: Fungicidal activity against Helminthosporium oryzae. An outline of the steps:
as §1

Assay [11] relates to Athelia rolfsii. Description: Fungicidal activity against Athelia rolfsii. Particulars: Agroathelia rolfsii. An outline of the steps: as §1

Each structure is given as a SMILES string. Converted amounts (≈) assume the structure as drawn.

The MIC is the smallest concentration in the dilution series that meets the test's criterion for growth inhibition. A low value points to a more susceptible organism.

In assay [1], `CCOC(=O)C1(C)OC(=O)N(c2cc(Cl)cc(Cl)c2)C1=O` (stereo unspecified) [CHLOZOLINATE] showed an MIC of 3.1 µg/mL (≈ 9.33 µM).
Consider `COCC(=O)N(c1c(C)cccc1C)C(C)C(=O)OC` (stereo unspecified) [METALAXYL], for which the MIC in assay [2] is 0.6 µg/mL (≈ 2.15 µM); in assay [3], 1.5 µg/mL (≈ 5.37 µM).
Turning to `CO/N=C(\C(=O)OC)c1ccccc1COc1ccccc1C` [KRESOXYM-METHYL], the MIC in assay [4] was found to be 1.5 µg/mL (≈ 4.79 µM).
With `CCCCNC(=O)n1c(NC(=O)OC)nc2ccccc21` [BENOMYL], the MIC in [5] was 6.2 µg/mL (≈ 21.4 µM); in [6], 0.6 µg/mL (≈ 2.07 µM); in assay [7] it was 0.6 µg/mL (≈ 2.07 µM); in assay [8], 1.5 µg/mL (≈ 5.17 µM).
With `FC(F)C(F)(F)OCC(Cn1cncn1)c1ccc(Cl)cc1Cl` (stereo unspecified) [TETRACONAZOLE], the MIC stood at 1.5 µg/mL (≈ 4.03 µM) in assay [9], 0.1 µg/mL (≈ 0.269 µM) in assay [10] and 25 µg/mL (≈ 67.2 µM) in assay [11].
